pIC50: −log10 of the molar value.
What was measured:
[1] = target: Dipeptidyl peptidase 4 (Homo sapiens, UniProt P27487); test: Inhibition of human DPP4
[2] = Volume of distribution at steady state in human at 15 mg; assay type: ADME, organism-based; conditions: in vivo, read-out: Vdss
Method in brief: (§1)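 Human values projected from rat and dog ADME data by modeling; predicted plasma concentration–time profiles generated at varying doses.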

[3] = Half life in human at 15 mg; assay type: ADME, organism-based; conditions: in vivo; method in brief: as §1
[4] = Bioavailability in human at 15 mg; assay type: ADME, organism-based; conditions: in vivo; method in brief: as §1
[5] = test system: Rattus norvegicus; test: Inhibition of DPP4 in rat plasma at 5 mg/kg, po assessed as time required to inhibit 50% by PK/PD analysis; assay type: functional
[6] = Bioavailability in rat at 1 mg/kg, iv and 5 mg/kg, po; assay type: ADME, organism-based; conditions: in vivo
[7] = target: Dipeptidyl peptidase 2 (Homo sapiens, UniProt Q9UHL4); test: Inhibition of human DPP2
[8] = Clearance in rat plasma at 1 mg/kg, iv and 5 mg/kg, po; assay type: ADME, organism-based
[9] = Volume of distribution at steady state in rat at 1 mg/kg, iv; assay type: ADME, organism-based; set-up: dose 1 mg/kg, route intravenous; conditions: in vivo, read-out: Vdss
[10] = Half life in rat at 1 mg/kg, iv; assay type: ADME, organism-based; set-up: dose 1 mg/kg, route intravenous; conditions: in vivo
[11] = Clearance in dog plasma at 1 mg/kg, iv and 1 mg/kg, po; assay type: ADME, organism-based, Canis lupus familiaris
[12] = Volume of distribution at steady state in dog at 1 mg/kg, iv; assay type: ADME, organism-based, Canis lupus familiaris; set-up: dose 1 mg/kg, route intravenous; conditions: in vivo, read-out: Vdss
[13] = Half life dog at 1 mg/kg, iv; assay type: ADME, organism-based, Canis lupus familiaris; set-up: dose 1 mg/kg, route intravenous; conditions: in vivo
[14] = Bioavailability in dog at 1 mg/kg, iv and 1 mg/kg, po; assay type: ADME, organism-based, Canis lupus familiaris; conditions: in vivo
[15] = Clearance in human plasma at 15 mg; assay type: ADME, organism-based; method in brief: as §1
[16] = target: Voltage-gated inwardly rectifying potassium channel KCNH2 (Homo sapiens, UniProt Q12809); test: Inhibition of human ERG by patch-clamp assay
Voltage-gated inwardly rectifying potassium channel KCNH2, sequence (Q12809 whole entry): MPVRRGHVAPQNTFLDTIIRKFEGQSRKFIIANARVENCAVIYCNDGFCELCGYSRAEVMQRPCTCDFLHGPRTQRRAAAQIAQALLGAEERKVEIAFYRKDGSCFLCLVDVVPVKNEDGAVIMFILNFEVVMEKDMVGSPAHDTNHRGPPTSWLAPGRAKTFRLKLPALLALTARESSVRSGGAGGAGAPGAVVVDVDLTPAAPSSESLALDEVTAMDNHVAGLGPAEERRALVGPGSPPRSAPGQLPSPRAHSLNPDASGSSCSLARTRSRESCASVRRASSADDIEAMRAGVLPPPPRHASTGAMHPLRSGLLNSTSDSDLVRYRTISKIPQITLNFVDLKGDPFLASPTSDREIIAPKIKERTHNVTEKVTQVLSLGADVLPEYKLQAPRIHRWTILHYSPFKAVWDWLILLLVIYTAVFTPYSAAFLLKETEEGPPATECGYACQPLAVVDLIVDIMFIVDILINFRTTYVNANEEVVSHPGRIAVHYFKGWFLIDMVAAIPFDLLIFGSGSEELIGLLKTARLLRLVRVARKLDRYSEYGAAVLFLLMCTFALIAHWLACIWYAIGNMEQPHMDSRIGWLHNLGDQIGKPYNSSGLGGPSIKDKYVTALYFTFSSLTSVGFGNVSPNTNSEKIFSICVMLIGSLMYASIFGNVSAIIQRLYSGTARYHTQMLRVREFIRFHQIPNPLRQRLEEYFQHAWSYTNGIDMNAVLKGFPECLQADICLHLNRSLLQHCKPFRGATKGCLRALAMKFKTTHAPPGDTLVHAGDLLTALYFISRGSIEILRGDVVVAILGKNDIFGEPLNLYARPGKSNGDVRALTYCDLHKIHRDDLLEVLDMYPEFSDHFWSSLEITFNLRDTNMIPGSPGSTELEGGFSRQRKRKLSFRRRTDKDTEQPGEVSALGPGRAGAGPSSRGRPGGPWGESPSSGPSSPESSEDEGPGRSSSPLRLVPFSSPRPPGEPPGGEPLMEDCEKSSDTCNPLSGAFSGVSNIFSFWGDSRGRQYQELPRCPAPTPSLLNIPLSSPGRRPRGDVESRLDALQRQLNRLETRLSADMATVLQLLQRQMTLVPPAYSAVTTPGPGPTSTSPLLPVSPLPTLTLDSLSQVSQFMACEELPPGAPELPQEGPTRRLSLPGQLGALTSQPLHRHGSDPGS

Dipeptidyl peptidase 4, sequence (P27487 whole entry): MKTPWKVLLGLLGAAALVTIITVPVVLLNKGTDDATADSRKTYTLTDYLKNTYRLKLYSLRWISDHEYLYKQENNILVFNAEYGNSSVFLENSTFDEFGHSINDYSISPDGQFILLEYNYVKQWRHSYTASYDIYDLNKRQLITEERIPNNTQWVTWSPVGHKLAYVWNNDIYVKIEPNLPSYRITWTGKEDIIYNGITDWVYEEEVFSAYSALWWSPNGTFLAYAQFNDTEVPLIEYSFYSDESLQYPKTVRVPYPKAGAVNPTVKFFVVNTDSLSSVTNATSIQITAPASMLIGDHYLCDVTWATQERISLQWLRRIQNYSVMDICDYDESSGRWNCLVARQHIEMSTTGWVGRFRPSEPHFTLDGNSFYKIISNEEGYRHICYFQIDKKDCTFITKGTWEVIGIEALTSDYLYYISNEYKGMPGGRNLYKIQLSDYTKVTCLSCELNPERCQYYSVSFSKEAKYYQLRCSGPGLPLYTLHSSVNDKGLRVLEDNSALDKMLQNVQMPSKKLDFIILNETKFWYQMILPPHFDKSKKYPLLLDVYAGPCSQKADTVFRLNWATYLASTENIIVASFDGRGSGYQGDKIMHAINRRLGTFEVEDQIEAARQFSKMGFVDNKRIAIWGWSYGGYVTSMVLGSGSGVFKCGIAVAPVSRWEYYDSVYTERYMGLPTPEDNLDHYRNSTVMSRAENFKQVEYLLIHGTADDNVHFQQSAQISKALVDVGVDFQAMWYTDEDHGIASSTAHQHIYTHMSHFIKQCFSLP

Structure (SMILES) | pIC50 [1] | Activity [5] | pIC50 [7] | other results
Fc1cc(F)c(C[C@@H]2CCCCN2)cc1F | < 4.52 |  |  | 
NCCc1cc(F)c(F)cc1F | < 4.52 |  |  | 
Cc1cc2ncc(C(=O)N3CCC([C@H](N)Cc4cc(F)c(F)cc4F)CC3)c(C)n2n1 |  | >20 h | 4.77 | Vd [2]: 1 L/kg; half-life [3]: 3.5 h; bioavailability [4]: 70%; bioavailability [6]: 70%; clearance [8]: 18 mL/min/kg; Vd [9]: 2.2 L/kg; half-life [10]: 5.09 h; clearance [11]: 12.9 mL/min/kg; Vd [12]: 2.2 L/kg; half-life [13]: 3.71 h; bioavailability [14]: 52%; clearance [15]: 3.4 mL/min/kg
Cc1ncc(C)c(C(=O)N2CCC([C@H](N)Cc3cc(F)c(F)cc3F)CC2)n1 |  | 8 h | < 4.52 | pIC50 [16]: 4.07
Cc1nccnc1C(=O)N1CCC([C@H](N)Cc2cc(F)c(F)cc2F)CC1 |  | 12 h | < 4.52 | pIC50 [16]: 4.26
N[C@H](Cc1cc(F)c(F)cc1F)C1CCN(C(=O)c2cnc3ncccn23)CC1 |  | >24 h | 4.97 | 
N[C@H](Cc1cc(F)c(F)cc1F)C1CCN(C(=O)c2ccc(F)cc2F)CC1 |  |  | 4.95 | 
N[C@H](Cc1cc(F)c(F)cc1F)C1CCN(C(=O)c2cc3ccccc3cn2)CC1 |  |  | 4.99 | 
N[C@H](Cc1cc(F)c(F)cc1F)CC1CCCCC1 | < 4.52 |  |  | 
Nc1nccnc1C(=O)N1CCC([C@H](N)Cc2cc(F)c(F)cc2F)CC1 |  |  | 5.04 | 

Source: ChEMBL document CHEMBL1153974, “Piperidinyl-2-phenethylamino inhibitors of DPP-IV for the treatment of type 2 diabetes” (Bioorg Med Chem Lett, 2009)
